The text below walks through data of ChEMBL document CHEMBL4130405, “Iridoid Glycosides from the Twigs of Sambucus williamsii var. coreana and Their Biological Activities” (J Nat Prod, 2017).

Each structure is given as a SMILES string. A value given as a limit tells only on which side of the number the result lay.

In one series the test system is A549. Kind of series: Cytotoxicity against human A549 cells after 48 hrs by SRB assay. The format is functional, cell-based. The settings on record: A549, 48 h. The method, boiled down: (§1)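 Cells from ATCC were seeded and left 24 h at 37 °C under 5% CO2. Attached cells were then exposed for 48 h to serial dilutions of 30, 10, 3, 1, 0.3 and 0.1 μM. Cells were fixed with cold 10% TCA at 4 °C for 1 h and stained with 0.4% SRB for 30 min at room temperature. Dye was solubilized in 10 mM Tris base (pH 10.5) and absorbance read at 520 nm. Etoposide served as positive control. IC50 is the mean ± SD of three independent experiments.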
For orientation: In SRB staining, fixed cells bind dye roughly in proportion to their protein.
On to `CC(=O)OC[C@@]1(O)CC[C@@H]2C(CO[C@@H]3O[C@H](CO)[C@@H](O)[C@H](O)[C@H]3OC(=O)/C=C/c3ccc(O)cc3)=CO[C@@H](OC(=O)CC(C)C)[C@@H]21`, for which the IC50 is greater than 10 µM.
The compound `CCC(C)C(=O)O[C@@H]1OC=C(CO[C@@H]2O[C@H](CO)[C@@H](O)[C@H](O)[C@H]2OC(=O)/C=C/c2ccc(O)cc2)[C@H]2CC[C@](O)(CO)[C@@H]12` (some centres not stated) had an IC50 of 3.8 µM.
For `CC(C)CC(=O)O[C@@H]1OC=C(CO[C@@H]2O[C@H](CO)[C@@H](O)[C@H](O)[C@H]2O)[C@H]2C[C@H](O)[C@](O)(CO)[C@@H]12`, the IC50 is greater than 10 µM.
Turning to `COc1cc([C@@H]2c3cc4c(cc3[C@@H](O[C@@H]3O[C@@H]5CO[C@@H](C)O[C@H]5[C@H](O)[C@H]3O)[C@H]3COC(=O)[C@H]23)OCO4)cc(OC)c1O` [ETOPOSIDE], it took 1.1 µM to reach half-maximal inhibition (IC50).

Another series concerns SK-OV-3. Kind of series: Cytotoxicity against human SKOV3 cells after 48 hrs by SRB assay. Format: functional, cell-based. As to conditions: SK-OV-3, 48 h. The method, boiled down: as §1
`CC(=O)OC[C@@]1(O)CC[C@@H]2C(CO[C@@H]3O[C@H](CO)[C@@H](O)[C@H](O)[C@H]3OC(=O)/C=C/c3ccc(O)cc3)=CO[C@@H](OC(=O)CC(C)C)[C@@H]21` gave an IC50 greater than 10000 nM.
Still for that read-out and setting: the result for `CCC(C)C(=O)O[C@@H]1OC=C(CO[C@@H]2O[C@H](CO)[C@@H](O)[C@H](O)[C@H]2OC(=O)/C=C/c2ccc(O)cc2)[C@H]2CC[C@](O)(CO)[C@@H]12` (some centres not stated) reads 1900 nM; that for `CC(C)CC(=O)O[C@@H]1OC=C(CO[C@@H]2O[C@H](CO)[C@@H](O)[C@H](O)[C@H]2O)[C@H]2C[C@H](O)[C@](O)(CO)[C@@H]12`, greater than 10000 nM.
Still for that read-out and setting: the result for `COc1cc([C@@H]2c3cc4c(cc3[C@@H](O[C@@H]3O[C@@H]5CO[C@@H](C)O[C@H]5[C@H](O)[C@H]3O)[C@H]3COC(=O)[C@H]23)OCO4)cc(OC)c1O` [ETOPOSIDE] reads 2900 nM.

A further series deals with SK-MEL-2. Kind of series: Cytotoxicity against human SK-MEL-2 cells after 48 hrs by SRB assay. Format: functional, cell-based. As to conditions: SK-MEL-2, 48 h. The method, boiled down:
as §1
`CC(=O)OC[C@@]1(O)CC[C@@H]2C(CO[C@@H]3O[C@H](CO)[C@@H](O)[C@H](O)[C@H]3OC(=O)/C=C/c3ccc(O)cc3)=CO[C@@H](OC(=O)CC(C)C)[C@@H]21`: the IC50 was greater than 10000 nM.
`CCC(C)C(=O)O[C@@H]1OC=C(CO[C@@H]2O[C@H](CO)[C@@H](O)[C@H](O)[C@H]2OC(=O)/C=C/c2ccc(O)cc2)[C@H]2CC[C@](O)(CO)[C@@H]12` (some centres not stated) returned an IC50 of 1400 nM.
Consider `CC(C)CC(=O)O[C@@H]1OC=C(CO[C@@H]2O[C@H](CO)[C@@H](O)[C@H](O)[C@H]2O)[C@H]2C[C@H](O)[C@](O)(CO)[C@@H]12`, for which the IC50 was greater than 10000 nM.
The same measure, in the same setting: the result for `COc1cc([C@@H]2c3cc4c(cc3[C@@H](O[C@@H]3O[C@@H]5CO[C@@H](C)O[C@H]5[C@H](O)[C@H]3O)[C@H]3COC(=O)[C@H]23)OCO4)cc(OC)c1O` [ETOPOSIDE] reads 200 nM.

A further series relates to BT-549. Kind of series: Cytotoxicity against human BT549 cells after 48 hrs by SRB assay. The format is functional, cell-based. The settings on record: BT-549, 48 h. The method in brief:
as §1
Take `CC(=O)OC[C@@]1(O)CC[C@@H]2C(CO[C@@H]3O[C@H](CO)[C@@H](O)[C@H](O)[C@H]3OC(=O)/C=C/c3ccc(O)cc3)=CO[C@@H](OC(=O)CC(C)C)[C@@H]21`: the IC50 was greater than 10000 nM.
In the case of `CCC(C)C(=O)O[C@@H]1OC=C(CO[C@@H]2O[C@H](CO)[C@@H](O)[C@H](O)[C@H]2OC(=O)/C=C/c2ccc(O)cc2)[C@H]2CC[C@](O)(CO)[C@@H]12` (some centres not stated), the IC50 was determined as 1300 nM.
`CC(C)CC(=O)O[C@@H]1OC=C(CO[C@@H]2O[C@H](CO)[C@@H](O)[C@H](O)[C@H]2O)[C@H]2C[C@H](O)[C@](O)(CO)[C@@H]12` registered an IC50 greater than 10000 nM.
Consider `COc1cc([C@@H]2c3cc4c(cc3[C@@H](O[C@@H]3O[C@@H]5CO[C@@H](C)O[C@H]5[C@H](O)[C@H]3O)[C@H]3COC(=O)[C@H]23)OCO4)cc(OC)c1O` [ETOPOSIDE], for which the IC50 was 1000 nM.

For another series, the system named is BV-2. Kind of series: Antineuroinflammatory activity in mouse BV2 cells assessed as inhibition of LPS-induced nitric oxide production pretreated for 30 mins followed by LPS-stimulation after 24 hrs by Griess assay. The format is functional, cell-based.
Conditions: not given
The method in brief: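 BV-2 microglia were pretreated with compound for 30 min, then stimulated with LPS (100 ng/mL) for 24 h. Nitrite in the supernatant was mixed with an equal volume of Griess reagent (1% sulfanilamide, 0.1% naphthylethylenediamine in 5% phosphoric acid) for 10 min and read at 570 nm. Values were quantified against a sodium nitrite standard curve. L-NMMA served as positive control. IC50 is the concentration giving 50% inhibition of NO production; three independent experiments.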
As to `CC(=O)OC[C@@]1(O)CC[C@@H]2C(CO[C@@H]3O[C@H](CO)[C@@H](O)[C@H](O)[C@H]3OC(=O)/C=C/c3ccc(O)cc3)=CO[C@@H](OC(=O)CC(C)C)[C@@H]21`, the IC50 was found to be 29.8 µM.
Take `CCC(C)C(=O)O[C@@H]1OC=C(CO[C@@H]2O[C@H](CO)[C@@H](O)[C@H](O)[C@H]2OC(=O)/C=C/c2ccc(O)cc2)[C@H]2CC[C@](O)(CO)[C@@H]12` (some centres not stated): the IC50 was in the range of 1.25 to 1.3 µM.
Same read-out and setting: in the case of `CC(C)CC(=O)O[C@@H]1OC=C(CO[C@@H]2O[C@H](CO)[C@@H](O)[C@H](O)[C@H]2O)[C@H]2C[C@H](O)[C@](O)(CO)[C@@H]12` it was 112 µM; in that of `CNC(=N)NCCC[C@H](N)C(=O)O` [TILARGININE], 13.2 µM.

System in the next series: not listed separately
Kind of series: Cytotoxicity against mouse BV2 cells assessed as cell viability at 20 uM by MTT assay relative to control. The format is cell-based, BV-2. As to conditions: read-out: Activity. The method, boiled down: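 Viability of LPS-activated BV-2 cells was measured after 24 h treatment with 20 μM compound. Read-out was MTT, expressed as percent. Values are means ± SD of three independent experiments.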
(Tetrazolium assays rely on reduction of a dye to a coloured formazan, in cell work by metabolically active cells.)
Consider `CC(=O)OC[C@@]1(O)CC[C@@H]2C(CO[C@@H]3O[C@H](CO)[C@@H](O)[C@H](O)[C@H]3OC(=O)/C=C/c3ccc(O)cc3)=CO[C@@H](OC(=O)CC(C)C)[C@@H]21`, for which the viability at 20 µM came out at 143%.
As for `CCC(C)C(=O)O[C@@H]1OC=C(CO[C@@H]2O[C@H](CO)[C@@H](O)[C@H](O)[C@H]2OC(=O)/C=C/c2ccc(O)cc2)[C@H]2CC[C@](O)(CO)[C@@H]12` (some centres not stated), the viability at 20 µM came out at 136%.
For the compound `CC(C)CC(=O)O[C@@H]1OC=C(CO[C@@H]2O[C@H](CO)[C@@H](O)[C@H](O)[C@H]2O)[C@H]2C[C@H](O)[C@](O)(CO)[C@@H]12`, the viability at 20 µM came out at 103%.
The same measure, in the same setting: the result for `CNC(=N)NCCC[C@H](N)C(=O)O` [TILARGININE] reads 120%.

A further series deals with C6. The experiment in a line: Induction of NGF secretion in rat C6 cells at 20 uM after 24 hrs by ELISA relative to control.
Conditions: not given
Format: functional. The method in brief:
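C6 glioma cells were seeded at 1 × 10^5 cells/well in DMEM with 10% FBS. After 24 h, cells were exposed to 20 μM compound in DMEM with 2% FBS for 24 h. NGF secreted into the conditioned medium was measured by ELISA as percent of untreated control (100%). 6-Shogaol served as positive control. Data are mean ± SD of three independent experiments in triplicate.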
In general terms: An ELISA detects its analyte on a solid surface through an enzyme-linked reagent.
`CC(=O)OC[C@@]1(O)CC[C@@H]2C(CO[C@@H]3O[C@H](CO)[C@@H](O)[C@H](O)[C@H]3OC(=O)/C=C/c3ccc(O)cc3)=CO[C@@H](OC(=O)CC(C)C)[C@@H]21` displayed an Activity of 158.7%.
The compound `CCC(C)C(=O)O[C@@H]1OC=C(CO[C@@H]2O[C@H](CO)[C@@H](O)[C@H](O)[C@H]2OC(=O)/C=C/c2ccc(O)cc2)[C@H]2CC[C@](O)(CO)[C@@H]12` (some centres not stated) returned an Activity of 145.4%.
Take `CC(C)CC(=O)O[C@@H]1OC=C(CO[C@@H]2O[C@H](CO)[C@@H](O)[C@H](O)[C@H]2O)[C@H]2C[C@H](O)[C@](O)(CO)[C@@H]12`: the Activity was determined as 107.4%.
Regarding `CCCCC/C=C/C(=O)CCc1ccc(O)c(OC)c1` [SHOGAOL], the Activity is listed as 146.3%.

System in the next series: not listed separately
The experiment in a line: Cytotoxicity against rat C6 cells assessed as cell viability at 20 uM after 24 hrs by MTT assay relative to control. The format is cell-based. As to conditions: read-out: Activity. The method in brief: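 C6 glioma cells were kept in DMEM with 10% FBS and seeded at 1 × 10^5 cells/well. After 24 h, cells were treated with 20 μM compound in DMEM with 2% FBS for 24 h. MTT reagent was added for 1 h at 37 °C, formazan dissolved in DMSO and absorbance read at 570 nm. Results are percent, mean ± SD of three independent experiments.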
`CC(=O)OC[C@@]1(O)CC[C@@H]2C(CO[C@@H]3O[C@H](CO)[C@@H](O)[C@H](O)[C@H]3OC(=O)/C=C/c3ccc(O)cc3)=CO[C@@H](OC(=O)CC(C)C)[C@@H]21`: the viability at 24 h, 20 µM was 120%.
The same measure, in the same setting: the result for `CCC(C)C(=O)O[C@@H]1OC=C(CO[C@@H]2O[C@H](CO)[C@@H](O)[C@H](O)[C@H]2OC(=O)/C=C/c2ccc(O)cc2)[C@H]2CC[C@](O)(CO)[C@@H]12` (some centres not stated) reads 101%; that for `CC(C)CC(=O)O[C@@H]1OC=C(CO[C@@H]2O[C@H](CO)[C@@H](O)[C@H](O)[C@H]2O)[C@H]2C[C@H](O)[C@](O)(CO)[C@@H]12`, 116%; that for `CCCCC/C=C/C(=O)CCc1ccc(O)c(OC)c1` [SHOGAOL], 98.8%.

The IC50 is the concentration that gives 50% inhibition.
